TAAR1 ag: agonists of human TAAR1. CHO RD-HGA16 TAAR1, Fluo-8 calcium fluorescence; vehicle wells 0%, saturating PEA agonist 100%. activation, % at 3 µM. 0.99% of 360,000 active. AID 624467;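 active means activation above the mean activation of all test compounds in the run plus 3 SD, cut at about 38% in these data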
Target sequence (Q96RJ0 whole entry, looked up): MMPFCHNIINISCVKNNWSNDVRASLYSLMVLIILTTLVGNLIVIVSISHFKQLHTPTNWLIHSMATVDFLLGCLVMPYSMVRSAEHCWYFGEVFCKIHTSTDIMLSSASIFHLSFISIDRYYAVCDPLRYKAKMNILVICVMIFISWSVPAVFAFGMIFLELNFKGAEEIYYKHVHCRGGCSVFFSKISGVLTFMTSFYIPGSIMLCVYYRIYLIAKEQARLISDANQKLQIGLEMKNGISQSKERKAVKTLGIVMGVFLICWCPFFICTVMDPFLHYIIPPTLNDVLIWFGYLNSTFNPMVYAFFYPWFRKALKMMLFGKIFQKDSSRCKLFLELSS
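Test system: RD-HGA16 (CHO) cells co-expressing Gα16 and hTAAR1 | Doses: Single dose, 3 µM | Schedule: 17-24 h seeding, 75 min 37 °C dye, 30 min RT | Evaluation: % activation from peak over basal fluorescence ratio, DMSO-to-PEA scaled | Technique: Kinetic Fluo-8 calcium fluorescence | Benchmarks: Low control DMSO, high control PEA (EC100)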
MPTP inh: blocks calcium-induced mitochondrial swelling | inhibition, % at 10 µM | 1.4% of 360,000 active | AID 602449 | isolated mouse mitochondria, Ca2+ swelling absorbance, 30 min;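 active means inhibition of 50% or more, scaled per plate between neutral and stimulator controls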;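 further: 0% = DMSO wells given calcium and 100% = 1 mM EGTA wells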
DAGLB inhibitor: diacylglycerol lipase beta (human) inhibition; HEK293T DAGLB membrane lysate, EnzChek fluorogenic substrate; Q8NCG7; 0.059% of 340,000 active; inhibition, % at 5.17 µM; in the data active means inhibition above about 34%;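 further: 0% = enzyme with vehicle and 100% = wells lacking enzyme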
TAAR1 antagonist: antagonists of human TAAR1. AID 624466. CHO RD-HGA16 TAAR1, Fluo-8 calcium fluorescence, antagonist. 1.5% of 360,000 active. inhibition, % at 3 µM. Q96RJ0;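 active means inhibition above a per-plate cutoff, the mean inhibition of test compounds on that plate plus 3 SD, cut at about 49% in these data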;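 further: 0% = DMSO plus EC80 beta-PEA response and 100% = DMSO alone without agonist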
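Material: CHO RD-HGA16 cells bearing hTAAR1; compound dosing: one-point dosing, 3 µM nominal final; schedule: dye loading 75 min at 37 °C, then 30 min room temperature; measured by: calcium fluorescence with Fluo-8; control set: vehicle and agonist controls; replication: n of 1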
GPR7 antagonist: human neuropeptides B/W receptor 1 antagonism | P48145 | GPR7-expressing cells, fluorescence antagonist assay | inhibition, % at 4.4 µM | 1.1% of 290,000 active | AID 1861; in the data active means inhibition above about 16%, passing the limit was not always enough;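 further: cells stimulated with the agonist NPW; 0% = agonist with vehicle and 100% = vehicle without agonist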
Target sequence (P48145 whole entry, looked up): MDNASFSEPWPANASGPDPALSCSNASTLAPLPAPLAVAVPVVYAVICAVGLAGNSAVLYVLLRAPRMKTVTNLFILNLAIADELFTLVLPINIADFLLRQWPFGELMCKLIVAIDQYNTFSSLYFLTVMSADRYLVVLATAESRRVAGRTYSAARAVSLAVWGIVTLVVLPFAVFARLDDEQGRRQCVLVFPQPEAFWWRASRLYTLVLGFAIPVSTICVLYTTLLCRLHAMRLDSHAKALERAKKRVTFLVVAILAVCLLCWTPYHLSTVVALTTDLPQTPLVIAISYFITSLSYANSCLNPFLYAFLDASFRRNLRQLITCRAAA
Rh123 counter: membrane potential counter-screen of mitochondrial pore inhibitors; shares compounds with MPTP inh; isolated mitochondria, Rhodamine 123 fluorescence; inhibition, % at 10 µM; 78% of 5,000 active; AID 624504; in the data active means inhibition above about 22%;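 further: 0% = DMSO vehicle and 100% = positive control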
MPTP swell DR: dose response confirmation of mitochondrial permeability transition pore inhibitors. IC50, µM. shares compounds with MPTP inh. AID 651561. isolated mitochondria swelling, absorbance. 58% of 780 active; in the data active means IC50 below about 20 µM
MPTP counter DR: MPTP inhibitor counter-screen activity, dose response | shares compounds with MPTP inh | isolated mitochondria counterscreen, fluorescence read-out | IC50, µM | 49% of 780 active | AID 651564; in the data active means IC50 below about 80 µM
Numbers without * were called inactive; i = inactive; / = no result given. Compounds with a hit are over-represented: about 4% of the library has one in this group of screens.

SMILES | TAAR1 ag | MPTP inh | DAGLB inhibitor | TAAR1 antagonist | GPR7 antagonist | Rh123 counter | MPTP swell DR | MPTP counter DR
O=C(Cn1c(=O)oc2ccccc21)Nc1ccc(Br)cc1 | 0 | 0 | -5 | 5 | 9 | / | / | /
COC(=O)C1=C(C)N(Cc2ccc(Br)cc2)C(=S)NC1c1ccccc1 (stereo unspecified) | 0 | / | / | 10 | / | / | / | /
CC(N=c1ccccn1C(=O)Nc1cccc(C(F)(F)F)c1)c1ccco1 (stereo unspecified) | 7 | 90* | 0 | 6 | -5 | 84* | / | /
COCCCNCCCCOc1ccc(Br)cc1Cl | 27 | 11 | 2 | -4 | 1 | / | / | /
CCCN1CCN(C(=O)Cn2nc(C)n3c(cc4c(OC)cccc43)c2=O)CC1 | 2 | -1 | -1 | -13 | / | / | / | /
Fc1ccc(Nc2nc(NCc3cccs3)nc3ccsc23)cc1 | 11 | 3 | / | 24 | / | / | / | /
Cc1cc(N2CCN(c3ccccc3)CC2)nc(NCc2ccccc2)n1 | 20 | 65* | 2 | 0 | -9 | 21* | / | /
O=C(/C=C/[C@H]1O[C@@H](n2ccc(=O)[nH]c2=O)[C@H](O)[C@@H]1O)NCCN1CCCCC1 | 5 | -1 | / | -22 | / | / | / | /
O=C(Cc1ccc(NC(=O)C2CCN(C(=O)CCc3ccccc3)CC2)cc1)Nc1cccc(C(=O)N2CCCC2)c1 | 0 | / | / | -41 | / | / | / | /
O=C(Nc1ccc(OC(F)(F)F)cc1)N1CCc2nc(NCc3cccc(Oc4ccccc4)c3)ncc2C1 | 3 | 92* | / | 17 | / | 96* | / | /
COC(=O)c1c(NC(=O)C2CCCCC2)sc2c1CCN(C(C)C)C2 | 2 | 55* | 1 | -17 | 3 | -5 | i | >80
O=[N+]([O-])c1ccc(O)c(C2=NNC(c3ccccc3F)C2)c1 (stereo unspecified) | 25 | 89* | 4 | 15 | 1 | 85* | / | /
Cc1ccc(S(=O)(=O)N(C)C)cc1NC(=S)NC(C)CCC(C)C (stereo unspecified) | 18 | 57* | 1 | -8 | 13 | 73* | / | /
O=C(Nc1cc(Cl)cc2c1-c1ccc(Cl)cc1C2O)C(Cl)Cl (stereo unspecified) | 4 | 93* | 1 | 11 | / | 76* | / | /
Cc1ccc2sc(N(CCCN(C)C)C(=O)c3ccc(S(=O)(=O)N(C)Cc4ccccc4)cc3)nc2c1C | 24 | 71* | -2 | 45 | / | -10 | / | /
CCOc1ccccc1C(=O)NCCN1CCC(n2c(=O)[nH]c3ccccc32)CC1 | 3 | -2 | / | -22 | / | / | / | /
COCCN1C(=O)COc2ccccc2C1C(=O)Nc1ccc2c(c1)OCCO2 (stereo unspecified) | 6 | 1 | / | -10 | / | / | / | /
COc1ccc(-c2cc(NC(=O)Cc3c(C)[nH]c4ccccc34)ccc2Nc2cccnc2)cc1F | 2 | / | / | 26 | / | / | / | /
C[C@H](NC(=O)c1[nH]cnc1C(=O)N[C@@H](C)CO)c1ccccc1 | 0 | 0 | -3 | 0 | / | / | / | /
CC1(C(=O)NS(C)(=O)=O)CCN1C(=O)C/C=C/c1ccccc1 (stereo unspecified) | 1 | -3 | / | 5 | / | / | / | /
O=C(NCc1ccncc1)c1ccc(-c2ccc(F)c(F)c2)c2ccoc12 | 2 | 91* | / | 9 | / | 87* | / | /
CC(=O)Nc1ccc(S(=O)(=O)Nc2cccc(-c3nc4cc(C)ccc4o3)c2)cc1 | 1 | 96* | -1 | -19 | / | 74* | / | /
Cc1cc(C)c(C)c(S(=O)(=O)N2CCNC(=O)C2)c1C | 2 | 1 | -5 | -23 | / | / | / | /
CC(C)(C)C(=O)NCC12C=CC(O1)C1C(=O)N(c3ccccc3)C(=O)C12 (stereo unspecified) | 15 | 0 | -1 | 3 | -11 | / | / | /
CCc1ccc(/C=C/C(=O)c2ccc(N3CCOCC3)cc2)cc1 | 4 | 68* | 1 | 9 | 0 | 14 | i | 19*
SMILES | TAAR1 ag | MPTP inh | DAGLB inhibitor | TAAR1 antagonist | GPR7 antagonist | Rh123 counter | MPTP swell DR | MPTP counter DR
O=[N+]([O-])c1cccc(S(=O)(=O)Nc2nc3ccccc3nc2Nc2cccc(S(=O)(=O)N3CCCCC3)c2)c1 | 7 | 60* | 2 | 35 | -7 | 30* | / | /
Nc1ncnc2c1ncn2[C@@H]1O[C@H](C(=O)N[C@@H](CCc2ccccc2)C(=O)N2CCN(C(=O)C(F)(F)F)CC2)[C@@H](O)[C@H]1O | 1 | / | / | -12 | / | / | / | /
O=C(/C=C/c1ccccc1Cl)OCC(=O)N1CCc2ccccc21 | 5 | 0 | -4 | -23 | / | / | / | /
COCCNc1ncnc2nc[nH]c12 | 3 | -1 | -1 | -21 | -14 | / | / | /
c1ccc(CC2CCN(c3ncnc4sccc34)CC2)cc1 | 6 | 100* | -11 | 40 | 15 | 98* | / | /
O=C(Nc1cccc([N+](=O)[O-])c1)ONC1=NCCCCC1 | 5 | 68* | -2 | -16 | -14 | 77* | / | /
CN1CCN(NC(=O)c2cc(-c3ccc(Br)s3)nc3ccccc23)CC1 | 1 | 82* | 2 | 6 | 6 | -17 | 15* | >80
O=C(Nc1cccc(Cl)c1)Nc1nnc(-c2ccncc2)s1 | 15 | 101* | -1 | -10 | 8 | 55* | / | /
O=c1[nH]cnc2c1ncn2C1CCC(CO)O1 (stereo unspecified) | 1 | 1 | / | -15 | / | / | / | /
S=C(Nc1ccc(Oc2ccccc2)cc1)NC1CCCCC1 | 12 | 80* | -7 | 5 | 6 | 95* | / | /
COCCNc1nc(NCC2CCCCC2)c2sc(-c3ccccc3)cc2n1 | 11 | 70* | / | -21 | / | 93* | / | /
Cn1c2ccccc2c(=O)c2c(=O)n(C3CCCCCC3)c(C3CCCCC3)nc21 | 38* | 88* | 3 | 1 | -9 | 5 | / | /
CCc1nc2c(OCC(=O)c3ccc(Cl)cc3Cl)cccn2c1N(C=O)Cc1ccccc1 | 0 | 1 | / | 12 | / | / | / | /
Cc1ccc(NC(=O)CC(O)(C(F)(F)F)C(F)(F)F)cc1 | 7 | 64* | -1 | 12 | -4 | 82* | / | /
O=c1cc(-c2ccccc2)oc2cc(O)ccc12 | 2 | 0 | 1 | -27 | / | / | / | /
c1ccc(N2CCN(c3nc(NCc4ccco4)c4ccccc4n3)CC2)cc1 | 25 | 6 | 2 | 35 | 5 | / | / | /
CCCCNc1cccc2c1S(=O)(=O)N[C@H](C)CO2 | 1 | / | / | 8 | / | / | / | /
Cc1cc(NC(=O)CSc2nc(-c3ccc(Cl)cc3)cs2)no1 | 27 | 5 | -3 | 16 | -8 | / | / | /
Cc1ccc(NC(=S)N(CCN(C)C)Cc2cc3cccc(C)c3[nH]c2=O)cc1 | 2 | -2 | -1 | 4 | -2 | / | / | /
CCOc1ccc(CCNC(=O)c2c(C)noc2C)cc1OCC | 1 | -1 | -1 | -3 | / | / | / | /
CCCCCOc1ccc(CSCCNC(=S)Nc2ccccc2)cc1 | 2 | 11 | -4 | 2 | -17 | / | / | /
